Cneo AK release – Cryptococcus neoformans cell lysis inducers, primary screen, AK release luminescence, single concentration | C. neoformans lysis, adenylate kinase release luminescence, 4 h; normalised: neutral wells 0, clomiphene wells 100 | lysis activity, % at 15 µM | hit rate 0.2% among 360,000 | AID 651654, 2012;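 active = mean lysis activity across replicates of at least 80%, whatever share of replicates individually reach that level; inactive = mean lysis activity below 80%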
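Material – log-phase Cryptococcus neoformans yeast cells · Input – 5 × 10^6 yeast cells/mL · Medium – fresh YPD growth medium · Doses – single compound concentration per well · Timing – static 4 h at 37 °C with compound, 1 h detection · Detection – adenylate kinase release luminescence · Read-out – signal increase indicating cell lysis · Control set – Clomiphene as positive lysis control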
CAL PDZ FP-1 – CAL PDZ peptide-binding inhibitors, primary screen, biochemical, fluorescence polarization, Cer-tagged CAL PDZ, HTS; inhibition, % at 20 µM; Golgi-associated PDZ and coiled-coil motif-containing protein (Homo sapiens), Q9HD26; purified CAL PDZ, TMR-peptide fluorescence polarization, 1 h; hit rate 0.02% among 330,000;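 active = highest replicate inhibition of at least 40%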;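 also: plate controls were DMSO neutral control wells for no effect and unlabeled competitor peptide control wells for full effect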
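Control set: unlabelled peptide and DMSO controls / Material: purified CerCALP PDZ construct / Timing: 1 h incubation at room temperature before polarization reading / Doses: 20 µM, one dose / Detection: fluorescence polarization (mP)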
PglD DTNB – C. jejuni PglD acetyltransferase inhibitors, primary screen, biochemical, DTNB colorimetric, single point; UDP-N-acetylbacillosamine N-acetyltransferase PglD (Campylobacter jejuni); purified PglD enzyme, DTNB colorimetric CoA detection; inhibition, % at 12.5 µM; hit rate 0.098% among 360,000; AID 602405, 2012; in the data active = inhibition above about 16%, passing the limit was not always enough
miR122 inh – miR-122 Renilla sensor signal increase in Huh7, primary screen, miR-122 inhibitor project, cell-based, single point, plate reader. activation (reporter increase), % at 12.5 µM. Huh7 miR-122 Renilla luciferase sensor, 48 h; neutral wells = 0, positive control = 100. hit rate 0.3% among 340,000;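 active = mean replicate activation score at least 90 and every replicate individually at or above 90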;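 also: higher luciferase means less miR-122 activity so hits act as miR-122 inhibitors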
CAL PDZ FP-2 – untagged CAL PDZ binding inhibitors, primary screen, biochemical, fluorescence polarization, HTS; inhibition, % at 24.9 µM; purified CAL PDZ, TMR-peptide fluorescence polarization, 1 h; hit rate 0.92% among 300,000; AID 602252, 2012;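 active = mean inhibition of at least 30% with at least half of replicates also reaching 30%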;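 also: 0% = DMSO neutral control and 100% = excess unlabeled competitor peptide PRC23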
Numbers without * were called inactive; . = no result shown; [ ] = another dose, or the depositor's remark. An excerpt weighted towards active compounds, which were near 1.1% of everything screened.

SMILES	Cneo AK release	CAL PDZ FP-1	PglD DTNB	miR122 inh	CAL PDZ FP-2
CCCCCCn1nc(C(=O)N(CCCC)c2c(N)n(CCC)c(=O)[nH]c2=O)c2ccccc2c1=O	-2	2	-2	4	47*
C#CCNC(=O)C1=C[C@H](c2ccc(Br)cc2)[C@@H](CCCO)[C@H](OCC)O1	0	1	-3	2	-4
C[C@@H]1CN([C@@H](C)CO)C(=O)Cc2cc(NC(=O)Nc3ccccc3)ccc2O[C@@H]1CN(C)C(=O)Nc1ccc2c(c1)OCO2	-1	.	-5	-9[16.7 µM]	.
Cc1cc(=O)n2nc(N3CCC(C(=O)NCc4cccc(Br)c4)CC3)sc2n1	-3	-1	-4	0	119*
CC(C)c1csc(CN2CCC(N3CCC(C(=O)NCC4CCCO4)CC3)CC2)n1 (stereo unspecified)	.	0	.	-1	39*
O=S(=O)(NCCC1=CCCCC1)c1c(Cl)cccc1Cl	-3	-3	-1	111*	-5
O=C(CCCCl)Nc1nc(-c2ccc3c(c2)OCCO3)cs1	-3	-2	3	-11	7
CCN(CC)c1ccc(NC(=O)COc2ccccc2C#N)cc1S(=O)(=O)Nc1ccccc1OC	3	-2	5	288*	-2
COC(=O)c1c(C)oc(C)c1S(=O)(=O)NCC1CC1	-6	0	-2	97*	-4
Cc1ccc2c(CC(=O)N3CCN(S(=O)(=O)c4ccc5c(c4)OCCO5)CC3)coc2c1	0	0	-1	-30	58*
COn1c(SCC(N)=O)nc2ccccc2c1=O	-1	-2	4	7	-1
CSc1cc(CS(=O)(=O)c2ccccc2)nc(-c2ccccc2)n1	-1	-1	1	-7	79*
CS(=O)(=O)Oc1ccc(Br)c2cccnc12	1	-1	0	.	74*
CN1CCN(C(=O)Cn2ncc3c([nH]c4ccccc43)c2=O)CC1	4	0	-4	3	-3
CC1CC(C)CN(C(=O)CCn2c(=O)oc3ccccc32)C1 (stereo unspecified)	0	14	0	0	45*
Cc1ccc(C)c(S(=O)(=O)Nc2ccc3sc(C)nc3c2)c1	-1	.	5	428*	-4
C[C@@H]1CN([C@H](C)CO)C(=O)c2cccc(NC(=O)c3ccncc3)c2O[C@@H]1CN(C)C(=O)Nc1ccc(F)cc1	0	.	0	15[16.7 µM]	.
CCCNC(=O)C[C@@H]1CC[C@H]2[C@@H](COC[C@@H](O)CN2C(=O)Nc2ccc3c(c2)OCO3)O1	-3	.	4	14[16.7 µM]	.
O=C(C=C1CCN(c2ncc(C(F)(F)F)cc2Cl)CC1)NNC(=O)Nc1ccccc1	0	-1	0	22	2
C[C@H]1CN([C@@H](C)CO)C(=O)c2cc(-c3ccccc3)cnc2O[C@@H]1CN(C)C(=O)c1ccccn1	105*	.	-42	-1[16.7 µM]	.
COc1ccccc1NS(=O)(=O)c1cc(N/C(=N/S(=O)(=O)c2ccccc2)c2ccc(F)cc2)ccc1Cl	1	.	6	117*	.
COc1ccc(Cl)cc1C(=O)NNC(=O)CNC(=O)c1ccc(C)s1	0	1	-3	4	54*
COc1ccc(C(=O)NC(=S)NNC(=O)c2cccnc2)cc1	0	-1	0	0	-3
CCC(C)NC(=O)c1ccccc1-c1ccccc1C(=O)NC(C)CC (stereo unspecified)	-3	0	-6	-3	72*
COc1ccc(S(=O)(=O)N2CCN(C(=O)COc3ccccc3)CC2)cc1	.	-3	.	.	-3
SMILES	Cneo AK release	CAL PDZ FP-1	PglD DTNB	miR122 inh	CAL PDZ FP-2
Cc1ccc(S(=O)(=O)N2CCN(C(=O)N(C)C)CC2)cc1	.	67*	.	17	-5
C[C@H](CO)N1C[C@H](C)[C@H](CN(C)C(=O)C2CC2)Oc2cc(C#C[C@@H](C)O)ccc2S1(=O)=O	0	.	-4	-4[16.7 µM]	.
CCCNC(=O)N(C)C[C@@H]1Oc2ncc(C#CCc3ccccc3)cc2C(=O)N([C@@H](C)CO)C[C@@H]1C	97*	.	-1	3[16.7 µM]	.
CC1CN(C(=O)c2cccc(S(=O)(=O)Nc3ccccc3Cl)c2)CC(C)O1 (stereo unspecified)	-2	0	0	-5	-3
C[C@@H]1CN([C@H](C)CO)S(=O)(=O)c2ccc(-c3ccc(F)cc3)cc2O[C@H]1CN(C)C(=O)C1CCC1	.	.	.	11[16.7 µM]	.
C/C=C/c1ccc2c(c1)O[C@H](CN(C)Cc1ccc(C(=O)O)cc1)[C@@H](C)CN([C@@H](C)CO)S2(=O)=O	-3	.	6	8[16.7 µM]	.
